Assay results of several laboratories.
Target: Serine/threonine-protein kinase PRP4 homolog (PRPF4B, Homo sapiens, UniProt Q13523)

SMILES	read-out	technique	concentration	remaining binding
CC1CCCN1c1nccc(-c2cnn3ncccc23)n1 (stereo not shown)	binding	–	1 µM	100%
Cc1nn(C)cc1-c1nc2c(N3CCN(Cc4ccc(Cl)cc4)CC3)c(Cl)cnc2[nH]1	binding	competition with immobilised ligand	1 µM	100%
c1cncc(-c2cccc(Nc3nccc(NC4CCCCC4)n3)c2)c1	binding	competition with immobilised ligand	10 µM	100%
COc1ccnn2ncc(-c3ccnc(N(C)C)n3)c12	binding	–	1 µM	69%
Cc1cnc(Nc2ccc(C(=O)N3CCC(N4CCCC4)CC3)cc2)nc1-c1cc2ccccc2s1	binding	competition with immobilised ligand	1 µM	5.2%
Nc1ncc2c(n1)-c1c([nH]c3ccc(C#CC4CC4)cc13)CCCC2	binding	competition with immobilised ligand	1 µM	80%
CNC(=O)[C@@H]1CC[C@@H](n2c(-c3ccc4cnccc4c3)nc3ccc(C(=O)NCc4cccc(C(N)=O)c4)cc32)C1	binding	competition with immobilised ligand	1 µM	100%
C[C@@H]1CN(c2cc(-c3nn(C)c4ccc(OC5(C)CC5)cc34)ncn2)C[C@H](C)O1	cell-free assay	competition with immobilised ligand	1 µM	100%
C[C@@H](c1ccc(-n2cnc3c(N)ncnc32)cc1)N1CCc2nn(C)c(Cc3ccccc3)c2C1=O	binding	competition with immobilised ligand	0.1 µM	100%
O=C(NCC1CCOCC1)c1n[nH]cc1NC(=O)c1c(F)cccc1F	binding	competition with immobilised ligand	1 µM	100%
O=C(c1ccc(Nc2ncc(Cl)c(-c3cc4ccccc4s3)n2)cc1)N1CCC(N2CCCC2)CC1	binding	competition with immobilised ligand	1 µM	3.7%
Cc1noc([C@H]2C[C@@H](c3ccc(C(F)(F)F)cc3)CN(C(=O)N3CCS(=O)(=O)C3)C2)n1	cell-free assay	competition with immobilised ligand	1 µM	72%
C[C@@H]1CCN(c2nccc(-c3cnn4ncccc34)n2)C1	binding	–	1 µM	64%
CN1CCN(c2cnc3c(C4CCN(C(=O)c5ccc(OC(F)(F)F)cc5N)CC4)ncnc3c2)CC1	cell-free assay	competition with immobilised ligand	1 µM	100%
Cc1cnn2ncc(-c3ccnc(N(C)C)n3)c2c1	binding	–	1 µM	94%
COc1cnc(Nc2cccc(S(N)(=O)=O)c2)nc1N1CCN(c2ccccc2)CC1	binding	competition with immobilised ligand	1 µM	90%
C[C@@H]1CN(c2cc(-c3n[nH]c4ccc(OC5(C)CC5)cc34)ncn2)C[C@H](C)O1	cell-free assay	competition with immobilised ligand	0.1 µM	83%
CN(C)c1nccc(-c2cnn3ncccc23)n1	binding	–	1 µM	86%
CS(=O)(=O)N1CCCC(NC(=O)[C@H](CCC2CCCCC2)NC(=O)c2ccc(CNc3ncnc4c3nnn4-c3ccccc3)cc2)C1 (stereo partly shown)	cell-free assay	competition with immobilised ligand	0.1 µM	60%
O=C(c1ccc(Nc2nccc(-c3cc4ccccc4s3)n2)cc1)N1CCC(N2CCCC2)CC1	binding	competition with immobilised ligand	1 µM	6.3%
N[C@@H]1CCN(c2nccc(-c3cnn4ncccc34)n2)C1	binding	–	1 µM	100%
CC(=O)N1CCC(c2ccc(C(=O)NC(=N)N)cc2C(F)(F)F)CC1	cell-free assay	competition with immobilised ligand	1 µM	78%
